In ChEMBL document CHEMBL1641594, “Cytotoxicity of new polyfluorinated 1,4-naphtoquinones with diverse substituents in the quinone moiety” (Bioorg Med Chem, 2011):

What was measured:
MCF7 [1] = assay: Ratio of compound IC50 to F-Cpd5 IC50 for human MCF7 cells; type: functional, cell-based
RPMI-8226 [2] = assay: Ratio of compound IC50 to F-Cpd5 IC50 for human RPMI8226 cells; type: functional, cell-based
[3] = Cytotoxicity against PMF after 72 hrs by MTT assay; parameters: species or system Mus musculus
In short: (§1)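 RPMI 8226, MCF-7, LMTK and primary mouse fibroblasts (PMF) were seeded at ~2000 cells per well and preincubated 24 h at 37 °C, 5% CO2, in IMDM or RPMI 1640. Compounds were then added and cells incubated a further 72 h. Viable cells were quantified by MTT colorimetric assay, and the concentration giving 50% growth inhibition (IC50) was derived. Values are mean ± SD of at least three independent experiments.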

[4] = Cytotoxicity against mouse LMTK cells after 72 hrs by MTT assay; type: cell-based; conditions: L-M(TK-); in short: as §1
Salmonella typhimurium [5] = assay: Reduction of spontaneous mutagenesis in histidine-dependent Salmonella Typhimurium TA102 harboring histidine operon mutant assessed as concentration required to suppress 100% to 50% mutagenesis after 48 hrs by Ames test; type: functional, organism-based, Salmonella enterica subsp. enterica serovar Typhimurium; conditions: Salmonella enterica, TA102, 48 h
In short: (§2)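 S. typhimurium TA102 Ames test without metabolic activation. Single colony grown 15 h at 37 °C with shaking in LB with ampicillin (50 µg/ml) and tetracycline (2 µg/ml). Overnight culture mixed with compound at varied concentrations, with or without 3 mM H2O2, in 0.6% top agar at 42 °C. Poured onto minimal 0.2% glucose plates, incubated 48 h at 37 °C, revertants counted. Untreated revertant count set as 100%. At least three independent experiments.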

MCF7 [6] = assay: Cytotoxicity against human MCF7 cells after 72 hrs by MTT assay; type: functional, cell-based; conditions: MCF7, 72 h; in short: as §1
RPMI-8226 [7] = assay: Cytotoxicity against human RPMI8226 cells after 72 hrs by MTT assay; type: functional, cell-based; conditions: RPMI-8226, 72 h; in short: as §1
Salmonella typhimurium [8] = assay: Reduction of spontaneous mutagenesis in histidine-dependent Salmonella Typhimurium TA102 harboring histidine operon mutant assessed as inhibition of H2O2-induced formation of mutants from 100% to 50% of revertants after 48 hrs by Ames test; type: functional, organism-based, Salmonella enterica subsp. enterica serovar Typhimurium; conditions: Salmonella enterica, TA102, 48 h; in short: as §2
Salmonella typhimurium [9] = assay: Reduction of spontaneous mutagenesis in histidine-dependent Salmonella Typhimurium TA102 harboring histidine operon mutant assessed as inhibition of H2O2-induced formation of mutants from 150% to 100% of revertants after 48 hrs by Ames test; type: functional, organism-based, Salmonella enterica subsp. enterica serovar Typhimurium; conditions: Salmonella enterica, TA102, 48 h; in short: as §2
MCF7 [10] = assay: Ratio of IC50 for human MCF7 cellss to IC50 for human RPMI8226 cells; type: functional
[11] = Cytotoxicity against PMF at 25 ug/ml after 72 hrs by MTT assay; conditions: mouse, PMF cells; read-out: INH
In short: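 Cells (~2000 per well) were preincubated 24 h at 37 °C, 5% CO2, in IMDM or RPMI 1640, then exposed to compound for 72 h with MTT read-out. Where cytotoxicity was low, percent growth inhibition at the highest concentration tested was recorded instead of an IC50. Values are mean ± SD of at least three independent experiments.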

[12] = Cytotoxicity against PMF at 25 ug/ml after 72 hrs by MTT assay; conditions: mouse
[13] = Cytotoxicity against mouse LMTK cells at 30 uM after 72 hrs by MTT assay; type: cell-based

Row | SMILES | Ratio IC50 (MCF7 [1]) | Ratio IC50 (RPMI-8226 [2]) | IC50 [3] [µM] | IC50 [4] [µM] | IC50 (Salmonella typhimurium [5]) [µM] | IC50 (MCF7 [6]) [µM] | IC50 (RPMI-8226 [7]) [µM] | IC50 (Salmonella typhimurium [8]) [µM] | IC50 (Salmonella typhimurium [9]) [µM] | Ratio IC50 (MCF7 [10]) | cytotoxicity at 72 h, 25 ug/ml [11] [%] | activity at 25 ug/ml [12] [%] | Activity [13] [%]
1 | O=C1C(F)=C(Nc2ccccc2)C(=O)c2c(F)c(F)c(F)c(F)c21 | 2 | 2 | – | – | – | – | – | – | – | – | – | – | –
2 | COC1=C(F)C(=O)c2c(F)c(F)c(F)c(F)c2C1=O | – | – | 8.9 | 13.7 | 39 | 26.5 | 4 | 20 | 2.8 | – | – | – | –
3 | COC1=C(OC)C(=O)c2c(F)c(F)c(F)c(F)c2C1=O | 13 | – | 18.9 | 8.6 | 198 | 6 | 0.96 | 53.8 | 38.3 | 6 | – | – | –
4 | O=C1C(F)=C(N2CCOCC2)C(=O)c2c(F)c(F)c(F)c(F)c21 | 13 | – | – | 30 | 131 | 5.7 | 6 | 169 | 54 | – | 45 | 45 | 50
5 | CCNC1=C(F)C(=O)c2c(F)c(F)c(F)c(F)c2C1=O | 2 | 2 | – | – | – | – | – | – | – | – | – | – | –
6 | O=C1C(F)=C(N(CCO)CCO)C(=O)c2c(F)c(F)c(F)c(F)c21 | 13 | – | 34 | 52.7 | 275 | 7.5 | 5.1 | 45.3 | 2.9 | – | – | – | –
7 | O=C1C=C(SCCO)C(=O)c2c(F)c(F)c(F)c(F)c21 | – | 5.3 | 30 | 25 | 26.1 | 12.8 | 2.9 | 23.5 | 12.7 | – | – | – | –
8 | CC(C)(C)NC1=C(F)C(=O)c2c(F)c(F)c(F)c(F)c2C1=O | 2 | 2 | – | – | – | – | – | – | – | – | – | – | –
9 | O=C1C(F)=C(NCCO)C(=O)c2c(F)c(F)c(F)c(F)c21 | 13 | – | 3.3 | 11.7 | 54 | 5.8 | 1.2 | 44.9 | 26 | 4.8 | – | – | –
10 | CCN(CC)C1=C(F)C(=O)c2c(F)c(F)c(F)c(F)c2C1=O | 2 | 2 | – | – | – | – | – | – | – | – | – | – | –
11 | CN(CCO)C1=C(F)C(=O)c2c(F)c(F)c(F)c(F)c2C1=O | 13 | – | 24.9 | 44.5 | 37.6 | 2.4 | 5.6 | 30.2 | 3.4 | – | – | – | –
